Compound activity: PubChem BioAssay, several laboratories
The list is not random: actives were taken first. Their share in the collection is about 0.98%.
BB579 growth dn = reduces growth of yeast BB579 in restrictive medium; actives 0.51% (n = 140,000); inhibition, % at 10 µM; S. cerevisiae BB579 growth, OD615, 48 h; AID 804;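 active = inhibition above a set limit, 3 SD over the mean compound inhibition, cut at about 44% in these data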
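Assay system – yeast BB579 (DeaD) · Dosing – single compound dose of 10 µM, 0.25% DMSO final · Detection – OD615 turbidity measurement · Buffer or medium – CSMM-D restrictive synthetic medium containing dextrose (glucose) · Benchmarks – positive control amphotericin B 10 µg/mL · Incubation – 48 h exposure, 30 °C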
Yeast lifespan up = yeast lifespan extension; AID 775; S. cerevisiae growth with nicotinamide, OD615; deaD strain in restrictive glucose medium; inhibition of the nicotinamide effect, % at 10 µM; actives 0.68% (n = 130,000);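 active = inhibition above a set limit, placed 3 SD over the median of all compounds, cut at about 26% in these data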;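 also: 0% = nicotinamide-treated wells and 100% = cells grown without nicotinamide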
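assay system = DeaD-strain S. cerevisiae | buffer or medium = restrictive glucose medium | reagent = 1.5 mM nicotinamide | compound = 10 µM single point, 0.25% DMSO | incubation = 48 h compound exposure at 30 °C, humidified | signal = OD615 measurement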
S1P3 antagonist = blocks the human S1P3 receptor | CHO S1P3 NFAT-BLA reporter, FRET fluorescence, antagonist mode | AID 485 | actives 0.27% (n = 170,000) | inhibition, % at 4.98 µM | Q99500;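 active = inhibition above the plate cutoff, the mean inhibition of test wells on that plate plus 3 SD, cut at about 28% in these data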;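 also: cells challenged with S1P at its EC80 of 0.8 µM; blue over green emission ratio from cleaved BLA substrate after 4 h stimulation; 0% = S1P-stimulated wells and 100% = unstimulated DMSO-only wells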
Target sequence (Q99500 whole entry, looked up): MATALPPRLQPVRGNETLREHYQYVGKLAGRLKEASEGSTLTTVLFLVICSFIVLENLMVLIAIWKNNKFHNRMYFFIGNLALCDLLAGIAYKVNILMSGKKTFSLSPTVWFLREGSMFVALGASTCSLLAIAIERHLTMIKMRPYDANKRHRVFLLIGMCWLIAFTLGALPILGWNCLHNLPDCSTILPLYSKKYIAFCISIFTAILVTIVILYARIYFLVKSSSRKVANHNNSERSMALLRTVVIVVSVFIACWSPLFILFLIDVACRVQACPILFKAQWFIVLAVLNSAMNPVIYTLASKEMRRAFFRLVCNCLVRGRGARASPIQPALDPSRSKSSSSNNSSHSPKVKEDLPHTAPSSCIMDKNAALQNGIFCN
* hit, by the source's call; nt = no result given; + = active, no number.

SMILES	BB579 growth dn	Yeast lifespan up	S1P3 antagonist
COc1ccc2c(c1OC)C(=O)OC2C1c2c(cc3c(c2OC)OCO3)CCN1C (stereo unspecified)	-46	5	10
O=C(CN1C(=O)COc2ccccc21)Nc1ccc2c(c1)OCCO2	-32	54*	2
Cc1cc(C)c(C)c(S(=O)(=O)N2CCN(C)CC2)c1C	nt	nt	-9
Cc1ccc(NC(=S)Nc2cccc(-c3n[nH]c(=S)o3)c2)cc1	nt	nt	2
CSc1nnc(-c2ccncc2)n1/N=C/c1cn(-c2ccccc2)nc1-c1ccc(Cl)cc1	nt	nt	1
CCCCOC(=O)Cn1cnc2ccc(Br)cc2c1=O	-31	15	9
Clc1ccccc1N/N=C/c1ccc2c(c1)OCO2	90*	-7	-3
CN1CCC(N(C)C(=O)COc2ccccc2-c2ccccc2)CC1	-9	30	4
Cc1cc(Nc2ccccc2C(=O)O)n(-c2cccc(Cl)c2)n1	nt	nt	11
COc1cc(C2C(C(C)=O)=C(C)Nc3ncnn32)ccc1O (stereo unspecified)	-79	2	nt
Cc1nn(CCCNC(=O)C2CCCO2)cc1Br (stereo unspecified)	-23	-5	8
O=C(C(=O)N1CCCc2ccccc21)N1CCCc2ccccc21	-8	1	-27
O=c1oc2ccccc2c(O)c1/C=C1\C=Nc2ccccc21	86*	-4	nt
O=C(O)CSc1nc(-c2ccc(Cl)cc2)nc2c1oc1ccccc12	71*	-7	-5
Cc1cc(N2C(=O)CC(Cc3ccccc3)C2=O)no1 (stereo unspecified)	-9	+	-51
COc1ccc(OC)c(NC(=S)N2CCN(C/C=C/c3ccccc3)CC2)c1	-37	43*	nt
Cc1ccccc1-c1nnn(CC(=O)Nc2cccc(S(N)(=O)=O)c2)n1	nt	nt	7
CCC(C)NC(=O)c1ccccc1-c1nc2ccccc2[nH]1 (stereo unspecified)	nt	nt	-12
Cn1c(=O)cc(Cl)[nH]c1=O	nt	nt	-29
O=[N+]([O-])c1cc(CN2CCCC2)c2cccnc2c1O	60*	-3	1
Cc1ccc(S(=O)(=O)Nc2ccc(NC(=O)CN3CCCCC3)c(Cl)c2)cc1	-8	-8	nt
COC(=O)c1cc2sc(Cl)cc2n1CC(=O)Nc1ccc(OC)c(OC)c1OC	-30	-10	39
O=C(N/N=C/c1cn(Cc2ccccc2)c2ccccc12)c1cccnc1	-21	-2	28*
Cc1cc(N/N=C/c2cccc(Cl)c2)nc(NCc2ccccc2)n1	10	-13	-2
O=C(c1ccc(N2CCCCCC2)c([N+](=O)[O-])c1)N1CCc2ccccc21	4	-5	-5
SMILES	BB579 growth dn	Yeast lifespan up	S1P3 antagonist
Cc1cc([N+](=O)[O-])nn1CCCC(=O)N1CCN(c2ccccc2)CC1	-14	-6	-5
COc1ccc(NC(=O)/C(Cl)=C(/Cl)S(=O)Cc2ccccc2Cl)cn1 (stereo unspecified)	nt	nt	47*
COc1ccc(/C=C/C(=O)c2c(O)cc(C)oc2=O)c(OC)c1	-54	-8	nt
CN=C(Nc1cc(C)nn1CCC#N)c1ccccc1	-16	-10	-18
Cc1cccnc1Nc1nc(-c2ccc(O)cc2O)cs1	-5	-5	-14
COc1ccccc1OCCCc1c(C)n[nH]c1C	100*	-30	-6
Cc1ccc2nc(-c3ccc(NS(=O)(=O)c4ccccc4)cc3)sc2c1	-31	0	-13
CCC1C(=O)N=C(SCC(=O)Nc2ccc(S(N)(=O)=O)cc2)NC1=O (stereo unspecified)	nt	nt	-10
CSc1ccc(C(=S)N2CCN(Cc3ccccc3)CC2)cc1	-68	31*	nt
CCc1ccc(C(=O)Cn2cnc3cc([N+](=O)[O-])ccc3c2=O)cc1	nt	nt	-9
COc1ccc2cc(C(=O)N/N=C/c3sc4ccccc4c3O)ccc2c1	-62	8	-7
COCCCNC(=O)CCCn1c(=O)c2ccccc2n(CC(=O)Nc2c(C)cc(C)cc2C)c1=O	-23	0	-50
Cc1ccc2c(c1)CCCN2C(=O)c1ccoc1C	-17	-20	23
COc1ccc([C@H]2[C@H](C(=O)C(C)(C)C)N3N=Cc4ccccc4C3C23C(=O)OC(C)(C)OC3=O)cc1 (stereo partly specified)	7	36*	-1
COc1cc(OC)nc(NC(=O)CS(=O)(=O)c2ccccc2)n1	56*	nt	-36
C=CCN1C(=O)C(Cc2ccccc2)S/C1=N/N=C/c1cccs1 (stereo unspecified)	-35	-1	nt
Cn1c(=O)c2c(nc(Br)n2CCSc2nnnn2-c2ccccc2)n(C)c1=O	-18	-13	-6
O=C1C=CCC(/C=C/c2ccccc2)O1 (stereo unspecified)	-60	41*	-9
Cn1c(=O)c2nc(NCc3ccccc3)cnc2n(C)c1=O	13	-12	28
COC(=O)C1=CN(CCOC23CC4CC(CC(C4)C2)C3)C=C(C(=O)OC)C1c1ccsc1	nt	nt	-4
O=C(Oc1c(CN2CCOCC2)cc(Cl)c2cccnc12)c1ccc(F)cc1	11	28*	10
Cc1ccnc(NC(=O)C2COc3ccccc3O2)c1 (stereo unspecified)	0	-4	-8
COc1ccccc1CCNC(=O)c1cnn2c(C(F)F)cc(C)nc12	-25	-8	-13
C=CCN(CC=C)c1nc2ccccc2nc1C(C#N)C(=O)OC(C)C (stereo unspecified)	-34	36*	nt
COc1ccc(NCc2nc3ccccc3n2CCOc2ccc(C)cc2)cc1	92*	5	4
SMILES	BB579 growth dn	Yeast lifespan up	S1P3 antagonist
Cc1c(C(=O)O)sc2nc(C)n(C)c(=O)c12	-68	0	6
CC(/C=C/c1ccc(Cl)o1)=C\C(=O)O	nt	nt	-34
CCCn1nnc(NC(=O)COc2ccccc2Cl)n1	-33	-14	3
Oc1c(C(Nc2nc3ccccc3s2)c2ccco2)ccc2cccnc12 (stereo unspecified)	74*	-6	31
O=c1c(C(c2ccccc2)c2c(O)sc3ccccc3c2=O)c(O)sc2ccccc12	-9	26*	nt
Cc1ccc(N(C(=O)CS(=O)CC(=O)Nc2ccc(F)cc2)C(C(=O)NC2CCCCC2)c2ccco2)cc1 (stereo unspecified)	-23	94*	6
COc1cccc(N2C(=O)C3CCCN3C2c2cccs2)c1 (stereo unspecified)	nt	nt	-4
Cc1ccccc1C(=O)N/N=C/c1ccc([N+](=O)[O-])s1	-17	-4	nt
C=CCNC(=S)Nc1ccc(OC)c(S(=O)(=O)N2CCOCC2)c1	nt	nt	-14
O=S(=O)(Nc1c(S(=O)(=O)c2ccccc2)c2nc3ccccc3nc2n1C1CCCCC1)c1ccccc1	-9	27*	-15
COc1ccc(CCNC(=O)N2CCOCC2)cc1	21	nt	nt
O=c1[nH]c(CSc2nnc(-c3cccnc3)n2C2CCCCC2)nc2ccccc12	2	-6	nt
O=C(O)CSc1ncnc2scc(-c3ccccc3)c12	nt	nt	-2
CCOC(=O)N1CCN(C(=O)Cn2nc(C)c3sc4ccccc4c3c2=O)CC1	45*	-6	-9
COc1cccc(C2=NOC(C(=O)Nc3ccc(C(C)=O)cc3)C2)c1 (stereo unspecified)	-73	-10	18
CCCCCCCCn1c(=O)c(C(=O)OCC)c(O)c2ccccc21	16	39*	nt
